Data as given in ChEMBL document CHEMBL1132150, “Synthesis and evaluation of 3-trifluoromethyl-7-substituted-1,2,3, 4-tetrahydroisoquinolines as selective inhibitors of phenylethanolamine N-methyltransferase versus the alpha(2)-adrenoceptor” (J Med Chem, 1999).

What was measured:
[1] = target: T1, Adrenergic receptor alpha-2 (Rattus norvegicus, UniProt P22086+P19328+P22909); assay: The compound was tested in vitro for binding affinity against Alpha-2 adrenergic receptor using [3H]clonidine; format: protein assay
T1 sequence (P22086 whole entry): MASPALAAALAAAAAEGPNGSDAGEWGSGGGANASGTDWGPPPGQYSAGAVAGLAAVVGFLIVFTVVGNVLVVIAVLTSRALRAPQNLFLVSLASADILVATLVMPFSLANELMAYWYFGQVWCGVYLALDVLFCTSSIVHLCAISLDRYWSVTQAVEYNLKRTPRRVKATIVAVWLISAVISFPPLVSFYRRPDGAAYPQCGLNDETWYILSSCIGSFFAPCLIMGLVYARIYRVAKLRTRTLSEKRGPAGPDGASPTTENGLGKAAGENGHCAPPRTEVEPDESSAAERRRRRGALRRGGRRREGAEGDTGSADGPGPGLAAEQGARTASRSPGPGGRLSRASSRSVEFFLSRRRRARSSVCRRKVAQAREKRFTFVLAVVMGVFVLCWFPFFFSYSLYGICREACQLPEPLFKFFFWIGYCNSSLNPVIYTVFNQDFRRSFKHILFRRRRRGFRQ
T1 sequence (P19328 whole entry): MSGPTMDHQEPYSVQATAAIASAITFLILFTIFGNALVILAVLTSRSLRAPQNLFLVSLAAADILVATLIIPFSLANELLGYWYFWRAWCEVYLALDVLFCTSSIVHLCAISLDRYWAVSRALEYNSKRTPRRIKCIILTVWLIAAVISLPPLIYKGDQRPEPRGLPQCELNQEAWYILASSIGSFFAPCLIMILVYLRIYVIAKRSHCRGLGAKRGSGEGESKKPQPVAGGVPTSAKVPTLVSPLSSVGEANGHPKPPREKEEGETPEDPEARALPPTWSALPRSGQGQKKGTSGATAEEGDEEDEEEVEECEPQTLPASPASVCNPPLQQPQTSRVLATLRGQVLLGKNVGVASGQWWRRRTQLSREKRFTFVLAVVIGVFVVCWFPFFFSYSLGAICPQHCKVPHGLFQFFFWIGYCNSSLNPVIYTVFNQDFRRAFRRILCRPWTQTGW
T1 sequence (P22909 whole entry): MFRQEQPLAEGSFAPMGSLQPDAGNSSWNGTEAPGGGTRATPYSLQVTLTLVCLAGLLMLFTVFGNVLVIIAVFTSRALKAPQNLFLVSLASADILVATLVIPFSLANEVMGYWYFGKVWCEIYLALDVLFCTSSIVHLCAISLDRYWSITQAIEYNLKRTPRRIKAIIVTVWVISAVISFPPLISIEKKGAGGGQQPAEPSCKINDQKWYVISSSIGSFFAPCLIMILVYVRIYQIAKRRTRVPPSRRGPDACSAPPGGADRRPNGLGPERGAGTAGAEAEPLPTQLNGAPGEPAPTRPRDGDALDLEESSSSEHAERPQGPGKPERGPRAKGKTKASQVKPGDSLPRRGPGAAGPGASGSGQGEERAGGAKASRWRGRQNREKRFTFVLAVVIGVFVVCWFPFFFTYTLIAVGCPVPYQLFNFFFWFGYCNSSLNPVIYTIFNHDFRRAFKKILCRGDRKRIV
Summary of the method: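 Rat cortex membranes from male Sprague–Dawley rats, homogenized in ice-cold 50 mM Tris/HCl (pH 7.7 at 25 °C), washed by three 50000g spins. [³H]clonidine final 2.0 nM, varying inhibitor levels, 25 °C for 30 min. Filtration and scintillation counting. Nonspecific binding with 2 μM phentolamine. IC50 by log–probit analysis, Ki = IC50/(1 + [clonidine]/KD). Tested as HCl or HBr salts.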

[2] = Selectivity determined by Ki of alpha 2 receptor / Ki of PNMT
[3] = target: T1, Adrenergic receptor alpha-2; assay: Compound was tested in vitro for binding affinity against Alpha-2 adrenergic receptor using [3H]clonidine; format: protein assay
Summary of the method: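 Rat (male Sprague–Dawley) cortex membranes, washed three times by centrifugation in 50 mM Tris/HCl pH 7.7, incubated 30 min at 25 °C with 2.0 nM [3H]clonidine and varied inhibitor concentrations. Bound ligand was collected by vacuum filtration and counted. Nonspecific binding was defined with 2 μM phentolamine. IC50 came from log–probit analysis, and Ki = IC50/(1+[clonidine]/KD).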

[4] = target: T2, Phenylethanolamine N-methyltransferase (Bos taurus, UniProt P10938); assay: Inhibition of PNMT (Phenylethanolamine N-Methyltransferase) in vitro
T2 sequence (P10938 whole entry): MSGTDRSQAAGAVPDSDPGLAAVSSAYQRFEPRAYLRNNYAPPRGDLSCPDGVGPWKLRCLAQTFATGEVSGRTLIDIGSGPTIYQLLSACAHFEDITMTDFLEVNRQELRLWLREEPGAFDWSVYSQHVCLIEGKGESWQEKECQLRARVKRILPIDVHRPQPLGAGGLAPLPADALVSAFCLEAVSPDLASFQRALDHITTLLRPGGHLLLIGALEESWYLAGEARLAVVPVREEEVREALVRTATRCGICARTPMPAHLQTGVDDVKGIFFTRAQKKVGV
Summary of the method: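 Bovine adrenal PNMT, prepared through the isoelectric precipitation step, assayed radiochemically with phenylethanolamine as the variable substrate and [3H]AdoMet as methyl donor in phosphate buffer pH 8.0. Incubation was 30 min at 37 °C, quenched with borate pH 10, and product was extracted into toluene/isoamyl alcohol and counted. Three inhibitor concentrations spanning 5-fold were run in duplicate, and Ki came from a hyperbolic fit.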

[5] = target: T1, Adrenergic receptor alpha-2; assay: The compound was tested in vitro for binding affinity against Alpha-2 adrenergic receptor using [3H]clonidine, A precipitate was noted at 1000 uM; format: protein assay

| SMILES | Selectivity [2] | Ki [4] [µM] | also measured |
| --- | --- | --- | --- |
| NS(=O)(=O)c1ccc2c(c1)CNC(CO)C2 (stereo not drawn) | 4100 | – | Ki ([1]; read-out: Ki): 1400 µM |
| O=[N+]([O-])c1ccc2c(c1)CNC(C(F)(F)F)C2 (stereo not drawn) | 700 | 2 | Ki [3]: 1400 µM |
| COCC1Cc2ccccc2CN1 (stereo not drawn) | 0.3 | – | Ki ([3]; read-out: Ki): 2.8 µM |
| Clc1ccc2c(c1Cl)CNCCC2 | – | – | Ki [1]: 4.5 µM |
| Clc1ccc2c(c1Cl)CNCC2 | 0.095 | 0.22 | – |
| CS(=O)(=O)c1ccc2c(c1)CNC(C(F)(F)F)C2 (stereo not drawn) | 110 | 36 | – |
| CS(=O)(=O)c1ccc2c(c1)CNC(CO)C2 (stereo not drawn) | 1000 | – | Ki ([3]; read-out: Ki): 660 µM |
| CC1Cc2ccccc2CN1 (stereo not drawn) | 0.36 | – | – |
| N#Cc1ccc2c(c1)CNC(C(F)(F)F)C2 (stereo not drawn) | 220 | – | – |
| FC(F)(F)C1Cc2ccccc2CN1 (stereo not drawn) | 27 | 15 | – |
| FC(F)(F)C1Cc2ccc(Br)cc2CN1 (stereo not drawn) | > 1900 | – | Ki [5]: > 1000 µM |
| OCC1Cc2ccccc2CN1 (stereo not drawn) | 6 | – | Ki ([3]; read-out: Ki): 6.6 µM |
| c1ccc2c(c1)CCNC2 | 0.035 | – | – |
| CCC1Cc2ccccc2CN1 (stereo not drawn) | 0.028 | – | Ki [1]: 0.67 µM |
| COc1ccc2c3c([nH]c2c1)C=NCC3 [CGS-19281A] | 4.4 | 2.7 | Ki [1]: 12 µM |
